Measured values reported in ChEMBL document CHEMBL1641490, “Dicationic phenyl-2,2'-bichalcophenes and analogues as antiprotozoal agents” (Bioorg Med Chem, 2011).
The source made the active and inactive calls. The calls are words filed in the database; no cut-off is given here.

Experiments:
[1] = system: Trypanosoma brucei rhodesiense; test: Antitrypanosomal activity against Trypanosoma brucei rhodesiense STIB900 infected in NMRI mouse assessed as effect on survival days at 5 mg/kg, ip […] measured up to 60 days; format: functional; conditions: route intraperitoneal
[2] = system: Trypanosoma brucei rhodesiense; test: Antitrypanosomal activity against Trypanosoma brucei rhodesiense STIB900 infected in NMRI mouse assessed as parasitemia free host at 5 mg/kg, ip administered 2 days after post infection for 4 consecutive days measured up to 60 days; format: functional, organism-based; set-up: dose 5 mg/kg
[3] = system: Trypanosoma brucei rhodesiense; test: Antitrypanosomal activity against Trypanosoma brucei rhodesiense STIB900 after 70 hrs by alamar blue assay; format: functional, organism-based; conditions: STIB900, 70 h
Outline: (§1)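 Parasites were Trypanosoma brucei rhodesiense STIB900 and Plasmodium falciparum K1. Values are averages of duplicate determinations.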

[4] = Selectivity index, ratio of IC50 for rat L6 cells to IC50 for Trypanosoma brucei rhodesiense STIB900; format: toxicity, cell-based; conditions: L6 cells versus Trypanosoma brucei rhodesiense STIB900, read-out: Ratio IC50
Outline: (§2)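 Ratio of IC50 in cultured L6 rat myoblasts (Alamar Blue read-out) to IC50 against P. falciparum K1 or T. b. rhodesiense STIB900. Parasite values are the average of duplicate determinations.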

Plasmodium falciparum = test: Antiplasmodial activity against Plasmodium falciparum K1 infected in human RBC after 48 hrs by [3H]-hypoxanthine incorporation assay; format: functional, organism-based; outline: as §1
[5] = Selectivity index, ratio of IC50 for rat L6 cells to IC50 for Plasmodium falciparum K1; format: toxicity, cell-based; conditions: L6 cells versus Plasmodium falciparum K1, read-out: Ratio IC50; outline: as §2
L6 = test: Cytotoxicity against rat L6 cells by alamar blue assay; format: cell-based
[6] = system: Trypanosoma brucei rhodesiense; test: Antitrypanosomal activity against Trypanosoma brucei rhodesiense STIB900 infected in NMRI mouse assessed as effect on survival days at 20 mg/kg, ip administered 2 days after post infection for 4 consecutive days measured up to 60 days; format: functional; conditions: route intraperitoneal

SMILES | Survival [1] | Activity [2] | IC50 [3] | selectivity ratio [4] | IC50 (Plasmodium falciparum) | selectivity ratio [5] | ΔTm (Nucleic Acid) | IC50 (L6) | Survival [6]
N=C(N)c1ccc(-c2ccc(-c3ccc(C(=N)N)cc3)o2)cc1 [FURAMIDINE] | >46 days | Active | – | – | – | – | – | – | –
Cl.N=C(N)c1ccc(C#Cc2ccc(-c3ccc(C(=N)N)o3)o2)cc1 | 15.25 days | inactive | 42 nM | 1500 | 14.1 nM | 4470 | 4 °C | 63000 nM | –
Cl.N=C(N)c1ccc(-c2ccc(-c3ccc(C(=N)N)o3)s2)cc1 | >46.5 days | – | 2 nM | 14900 | 0.9 nM | 32600 | 13.1 °C | 29300 nM | –
Cl.N=C(N)c1ccc(-c2ccc(-c3ccc(C(=N)N)o3)o2)cc1 | – | – | 12 nM | 3150 | 41.5 nM | 910 | 8.5 °C | 37800 nM | >45.5 days
Cl.N=C(N)c1ccc(-c2ccc(-c3ccc(C(=N)N)o3)o2)cn1 | 41.75 days | inactive | 6 nM | 6420 | 1 nM | 38500 | 5.5 °C | 38500 nM | –
Cl.N=C(N)c1ccc(-c2ccc(-c3ccc(C(=N)N)s3)o2)cc1 | 16.75 days | inactive | 6 nM | 1820 | 17.4 nM | 626 | 14.1 °C | 10900 nM | –
Cl.N=C(N)c1ccc(-c2ccc(-c3ccc(C(=N)N)s3)s2)cn1 | 49 days | – | 4 nM | 1000 | 2.3 nM | 1740 | 16.6 °C | 4000 nM | –
N=C(N)c1ccc(OCCCCCOc2ccc(C(=N)N)cc2)cc1 [PENTAMIDINE] | >45 days | – | – | – | 6.4 nM | – | – | 6000 nM | –
Cl.N=C(N)c1ccc(-c2ccc(-c3ccc(C(=N)N)s3)s2)cc1 | 25.25 days | inactive | 2 nM | 3000 | 10.4 nM | 576 | 18.1 °C | 6000 nM | –
